This note sets out measurements from ChEMBL document CHEMBL4765234 (J Med Chem, 2016).

≈ marks a conversion by molar mass, not a printed value. Calls of active or inactive are those of the source. No cut-off for these calls is given here.

Data set [1] in a line: Aqueous solubility of the compound at pH 7.4. In kind it is physicochemical. The note with it: buffer.
Data set [2] is described as follows: Clearance in mouse hepatocytes by LC-MS/MS analysis. In kind it is ADME, cell-based, Hepatocyte.
The target of data set [3] is T1, Peroxisome proliferator-activated receptor delta (Homo sapiens) (UniProt Q03181).
T1 sequence (whole entry): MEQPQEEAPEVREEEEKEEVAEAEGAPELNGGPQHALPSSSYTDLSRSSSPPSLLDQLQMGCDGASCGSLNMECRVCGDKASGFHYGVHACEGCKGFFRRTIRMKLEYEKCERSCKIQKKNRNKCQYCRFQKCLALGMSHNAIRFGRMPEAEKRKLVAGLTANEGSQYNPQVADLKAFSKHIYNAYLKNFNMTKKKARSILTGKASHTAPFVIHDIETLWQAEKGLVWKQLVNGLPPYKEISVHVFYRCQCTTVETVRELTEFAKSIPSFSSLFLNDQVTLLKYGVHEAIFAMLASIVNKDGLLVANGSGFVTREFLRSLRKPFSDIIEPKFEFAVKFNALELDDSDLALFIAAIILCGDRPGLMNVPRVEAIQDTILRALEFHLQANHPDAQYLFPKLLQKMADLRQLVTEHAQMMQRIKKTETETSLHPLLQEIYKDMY
Description: Agonist activity at human Gal4-fused PPARdelta LBD expressed in African green monkey CV1 cells cotransfected with pRL-SV40 plasmid assessed as maximum efficacy measured after 24 hrs by luciferase reporter gene assay relative to control. The note with it: CV-1. In kind it is cell-based. The method in brief: (§1)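 CV1 African green monkey kidney cells were cotransfected, in DMEM with 5% charcoal-stripped FBS, with two plasmids: an SV40-driven Gal4 DBD–PPARα or PPARδ LBD hybrid, and a 5×Gal4-element firefly luciferase reporter. Cells were replated at 15000/well for 4 h, then exposed to 0.17 nM–10 μM in half-log steps for 24 h. Luciferase was read, normalized to maximum from 10 μM reference agonist, and fit by a 4-parameter model.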
(In general: A reporter such as luciferase makes a cellular process visible.)

A short description of data set [4]: Metabolic stability in human liver microsomes assessed as compound hydrolysis incubated for 30 mins by LC-MS/MS analysis. In kind it is ADME, Microsome. The note with it: read-out: Drug degradation. The method in brief:
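Incubated 30 min with mouse or human liver microsomes. Stability reported as % metabolized.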
Background: Microsomes from liver hold many membrane-bound enzymes, among them those of drug oxidation.

Data set [5] is described as follows: Lipophilicity, logP of compound. In kind it is physicochemical. The note with it: octanol/water.
Data set [6] can be described thus: Drug metabolism in dog hepatocytes assessed as glucuronidation by LC-MS/MS analysis. In kind it is ADME, cell-based, Canis lupus familiaris, Hepatocyte.
In data set [7] the target is T2, Peroxisome proliferator-activated receptor delta (Homo sapiens, UniProt Q03181).
T2 sequence (Q03181 whole entry): T1 sequence (whole entry)
In words: Agonist activity at human Gal4-fused PPARdelta LBD expressed in African green monkey CV1 cells cotransfected with pRL-SV40 plasmid measured after 24 hrs by luciferase reporter gene assay. In kind it is cell-based, CV-1. A digest of the protocol:
as §1

In another data set the test system is Rattus norvegicus. Description: Hypoglycemic activity in Zucker fatty diabetes mellitus rat model assessed as reduction in blood glucose level administered orally for 21 days and measured at 10 to 60 mins post glucose challenge on day 1 by OGTT. The note with it: dose 0.03-1 mg/kg, time 21.0 day. In kind it is functional, organism-based.
The test system of the next data set is Mus musculus. In words: Hypoglycemic activity in Balb/c mouse assessed as increase in insulin secretion at 0.03 to 3 mg/kg, po administered 60 mins prior to glucose challenge and measured at 3 to 7 mins by IPGTT. In kind it is functional, organism-based. The note with it: dose 0.03-3 mg/kg.
Data set [8] can be described thus: Drug metabolism in mouse hepatocytes assessed as glucuronidation by LC-MS/MS analysis. In kind it is ADME, cell-based, Hepatocyte.
Data set [9] deals with Voltage-gated inwardly rectifying potassium channel KCNH2 (Homo sapiens, UniProt Q12809). Description: Inhibition of human ERG.
Chain of Voltage-gated inwardly rectifying potassium channel KCNH2 (Q12809 whole entry): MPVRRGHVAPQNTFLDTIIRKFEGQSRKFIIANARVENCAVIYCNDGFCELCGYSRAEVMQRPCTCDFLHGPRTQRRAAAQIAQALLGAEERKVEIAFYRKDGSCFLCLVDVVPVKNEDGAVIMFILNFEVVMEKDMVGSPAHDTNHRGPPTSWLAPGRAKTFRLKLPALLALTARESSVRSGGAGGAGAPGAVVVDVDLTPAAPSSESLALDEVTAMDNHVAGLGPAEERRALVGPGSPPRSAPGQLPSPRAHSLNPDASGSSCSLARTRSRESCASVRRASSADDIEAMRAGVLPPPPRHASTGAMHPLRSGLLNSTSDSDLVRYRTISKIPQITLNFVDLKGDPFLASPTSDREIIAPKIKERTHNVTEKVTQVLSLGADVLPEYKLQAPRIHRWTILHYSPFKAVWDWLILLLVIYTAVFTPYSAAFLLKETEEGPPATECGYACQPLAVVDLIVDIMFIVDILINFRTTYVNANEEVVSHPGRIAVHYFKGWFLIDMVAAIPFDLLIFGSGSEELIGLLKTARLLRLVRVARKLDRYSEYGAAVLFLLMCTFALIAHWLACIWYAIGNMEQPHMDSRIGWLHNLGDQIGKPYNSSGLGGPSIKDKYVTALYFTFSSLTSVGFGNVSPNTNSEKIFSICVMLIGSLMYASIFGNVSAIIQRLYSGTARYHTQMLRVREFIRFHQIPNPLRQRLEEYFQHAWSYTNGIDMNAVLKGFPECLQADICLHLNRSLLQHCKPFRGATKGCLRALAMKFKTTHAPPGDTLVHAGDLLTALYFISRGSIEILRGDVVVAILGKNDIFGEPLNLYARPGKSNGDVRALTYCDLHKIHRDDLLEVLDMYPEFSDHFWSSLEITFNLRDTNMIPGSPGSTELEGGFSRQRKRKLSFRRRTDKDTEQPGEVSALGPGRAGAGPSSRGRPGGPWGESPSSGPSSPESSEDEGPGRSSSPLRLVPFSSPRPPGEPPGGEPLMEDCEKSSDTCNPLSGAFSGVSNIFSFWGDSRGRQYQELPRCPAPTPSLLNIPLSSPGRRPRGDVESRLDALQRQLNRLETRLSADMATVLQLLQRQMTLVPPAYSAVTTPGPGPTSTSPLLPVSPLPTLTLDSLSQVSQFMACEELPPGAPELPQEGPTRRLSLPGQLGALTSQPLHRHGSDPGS
Data set [10] addresses T3, Peroxisome proliferator-activated receptor alpha (Homo sapiens) (UniProt Q07869).
T3 sequence (whole entry): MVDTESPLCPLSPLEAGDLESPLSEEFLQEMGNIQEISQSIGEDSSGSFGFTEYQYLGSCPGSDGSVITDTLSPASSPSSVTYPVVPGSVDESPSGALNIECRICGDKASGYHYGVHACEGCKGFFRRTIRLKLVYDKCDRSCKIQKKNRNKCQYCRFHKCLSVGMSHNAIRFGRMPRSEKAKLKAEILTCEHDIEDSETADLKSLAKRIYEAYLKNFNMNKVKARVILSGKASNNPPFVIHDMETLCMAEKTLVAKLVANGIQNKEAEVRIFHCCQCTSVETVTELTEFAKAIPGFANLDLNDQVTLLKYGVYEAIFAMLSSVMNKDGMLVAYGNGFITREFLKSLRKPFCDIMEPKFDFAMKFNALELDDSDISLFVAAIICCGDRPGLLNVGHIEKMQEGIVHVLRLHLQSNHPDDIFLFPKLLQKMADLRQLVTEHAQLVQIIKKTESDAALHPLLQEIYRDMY
In words: Agonist activity at human Gal4-fused PPARalpha LBD expressed in African green monkey CV1 cells cotransfected with pRL-SV40 plasmid assessed as maximum efficacy measured after 24 hrs by luciferase reporter gene assay relative to control. In kind it is cell-based. The note with it: CV-1. A digest of the protocol:
as §1

With `CC#C[C@@H](CC(=O)O)c1ccc(OCc2ccc(CN3CCCc4cccc(OC)c43)s2)cc1`, the solubility – broadly, the dissolved amount per volume that the medium holds – in data set [1] was > 100 µM. Moreover, the CLH in data set [2] was < 0.05 h⁻¹. The results for the Emax in data set [3] and in data set [10] were 1% and 4%, respectively. Besides, in data set [4], the metabolised at 0.5 h was 24%. Further, the log partition coefficient (logP) (as a rule, the decadic logarithm of the partition coefficient of the neutral form, usually between octanol and water) in data set [5] came out at 5.2. Besides, the Drug metabolism entry in data set [6] and in data set [8] was “Metabolite_Detected” each time. The EC50 (usually the concentration giving half of the maximal effect) in data set [7] is > 10 µM. In the data set on Rattus norvegicus, the Activity entry is “Dose-dependent effect”. Besides, the result in the data set with Mus musculus was Active. For the same compound, the IC50 – broadly, the midpoint of a concentration-inhibition curve – in data set [9] was > 10 µM.

Turning to `CC#C[C@@H](CC(=O)O)c1ccc(OCc2ccc(CN3CCC4(C=Cc5ccccc54)CC3)s2)cc1`, the Drug metabolism entry in data set [6] is “Metabolite_Detected”.

`CC#C[C@@H](CC(=O)O)c1ccc(OCc2ccc(CN3CCC4(C=Cc5ccccc54)CC3)cc2)cc1` [LY2881835] returned a solubility in [1] of 61 µM (≈ 30 µg/mL). In data set [2], this compound registered a CLH of 0.09 h⁻¹. Moreover, the values for the Emax in [3] and in data set [10] were 5% and 4%, respectively. In addition, the metabolised at 0.5 h in data set [4] came out at 38%. Further, the logP in data set [5] came to 4.9. The Drug metabolism result in data set [6] and in data set [8] was “Metabolite_Detected” throughout. Further, the EC50 in data set [7] was > 10 µM. The Activity result in the data set with Rattus norvegicus was “Dose-dependent effect”. Also, the outcome in the data set on Mus musculus was Active. Also, in data set [9], the IC50 is > 10 µM.

In the case of `CC#C[C@@H](CC(=O)O)c1ccc(OCc2ccc(CN3CCC4(CCc5ccccc54)CC3)s2)cc1`, in data set [1], the solubility turned out to be 89 µM (≈ 44.5 µg/mL). Besides, in data set [2], the CLH came to 0.1 h⁻¹. Moreover, the Emax in data set [3] was 2%; in [10], 4%. In data set [4], the metabolised at 0.5 h stood at 44%. Further, in data set [5], the lipophilicity (logP) amounted to 5. Further, the Drug metabolism entry in data set [6] and in [8] was “Metabolite_Detected” throughout. Moreover, in data set [7], the EC50 was > 10 µM. The Activity entry in the data set with Rattus norvegicus is “Dose-dependent effect”. The outcome with Mus musculus was Active. In addition, in data set [9], the IC50 was > 10 µM.
